Consider one compound from ChEMBL document CHEMBL4842325, “Lanosterol 14α-demethylase (CYP51)/histone deacetylase (HDAC) dual inhibitors for treatment of Candida tropicalis and Cryptococcus neoformans infections” (Eur J Med Chem, 2021).

Test [1] deals with Cryptococcus neoformans. Briefly: Downregulation of CLR61 mRNA expression in Cryptococcus neoformans H99 at 2 ug/ml measured after 24 hrs by qRT-PCR analysis. The conditions noted are these: dose 2.0 µg/ml. The format is functional. The essentials: (§1)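 Exponentially growing C. neoformans H99 inoculated into 50 mL YPD with compound and incubated 35 °C for 24 h. Cells ground in liquid nitrogen before total RNA isolation, then reverse transcription and real-time RT-qPCR. Means ± SD of three independent assays.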

For test [2], the system named is Candida tropicalis. Briefly: microbe, parasite or virus in culture. In kind it is functional. The conditions noted are these: 3890, time 48 hrs.
Test [3] relates to Cryptococcus neoformans. Briefly: Downregulation of HOS3 mRNA expression in Cryptococcus neoformans H99 at 2 ug/ml measured after 24 hrs by qRT-PCR analysis. The format is functional. The conditions noted are these: dose 2.0 µg/ml. A digest of the protocol:
as §1

The test system of test [4] is Candida albicans. The experiment in a line: Antifungal activity against fluconazole-sensitive Candida albicans 10061 assessed as inhibition of fungal growth. The format is functional.
Test [5] relates to Candida albicans. Briefly: Antifungal activity against fluconazole-sensitive Candida albicans 9770 assessed as inhibition of fungal growth. In kind it is functional.
For test [6], the system named is Candida tropicalis. Briefly: Inhibition of CYP51 in Candida tropicalis 5008 assessed as eburicol level at 4 ug/ml by GC-MS analysis. Also noted: scale not given: the % may be the effect or the level left. The conditions noted are these: dose 4.0 µg/ml.
Test [7] deals with Cryptococcus neoformans. Briefly: microbe, parasite or virus in culture. The conditions noted are these: H99, time 72 hrs. The format is functional.
For another test, the system named is HUVEC. The experiment in a line: Cytotoxicity against human HUVEC assessed as reduction in cell viability. In kind it is cell-based.
Test [8] has as its system Cryptococcus neoformans. Briefly: Inhibition of CYP51 in Cryptococcus neoformans H99 assessed as eburicol level at 4 ug/ml by GC-MS analysis (reference value: 39.82%). Also noted: scale not given: the % may be the effect or the level left. The conditions noted are these: dose 4.0 µg/ml.
Test [9] relates to Candida albicans. Briefly: microbe, parasite or virus in culture. The format is functional. The conditions noted are these: 7781.
For test [10], the system named is Cryptococcus neoformans. Briefly: Antifungal activity against fluconazole-sensitive Cryptococcus neoformans H99 assessed as inhibition of cell proliferation at 2 to 8 ug/ml measured for 48 hrs by time growth curve assay. In kind it is functional, organism-based. The conditions noted are these: dose 2-8 µg/ml. The essentials: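 Exponential-phase cells from YEPD resuspended in 3 mL fresh RPMI 1640 at 1 × 10⁵ cells/mL (C. tropicalis 5008) or 1 × 10⁶ cells/mL (C. neoformans H99). Compound at several concentrations; cultures shaken at 240 rpm, 30 °C. Growth read as OD₆₃₀ at 0, 6, 12, 24, 36 and 48 h. Done in triplicate.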

For test [11], the system named is Cryptococcus neoformans. Briefly: Downregulation of CAP60 gene expression in Cryptococcus neoformans H99 at 2 ug/ml measured after 24 hrs by qRT-PCR analysis. In kind it is functional. The conditions noted are these: dose 2.0 µg/ml. The essentials:
as §1

Test [12] is described as follows: Inhibition of HDAC in Candida tropicalis 5008 using Boc-Lys(Ac)-AMC as substrate preincubated with protoplast for 12 hrs followed by incubation with substrate for 6 hrs by fluorimetric assay. A digest of the protocol:
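Whole-cell assay on C. tropicalis 5008, 100 mg wet weight of exponential-phase cells. Cell wall removed with snailase to give protoplasts, which were dispersed in PBS. Protoplasts incubated with compound at 35 °C for 12 h. Boc-Lys(Ac)-AMC then added to a final 30 µM and incubated 37 °C for 6 h. Stop solution added, 37 °C for 2 h. Fluorescence read at Ex 360/Em 460 nm and converted to HDAC inhibition rate.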

Test [13] relates to Candida tropicalis. Briefly: Inhibition of biofilm formation in Candida tropicalis 5008 at 64 ug/ml incubated for 24 hrs by XTT reduction assay. In kind it is functional. The essentials: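 C. tropicalis 5008 or C. neoformans H99 from exponential YEPD culture diluted in RPMI 1640 to 1 × 10⁶ CFU/mL. Adhesion at 37 °C for 1.5 h. Results given as percent inhibition versus untreated wells. Three independent experiments, mean ± SD, t-test.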

The test system of test [14] is Candida tropicalis. The experiment in a line: Downregulation of CDR1 mRNA expression in Candida tropicalis 5008 at 4 ug/ml measured after 24 hrs by qRT-PCR analysis. In kind it is functional. The conditions noted are these: dose 4.0 µg/ml. The essentials:
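Exponential-phase C. tropicalis 5008 inoculated into 10 mL YPD with compound at several concentrations, DMSO as blank control. Incubated 35 °C for 24 h. Total RNA isolated on columns and reverse-transcribed. Real-time RT-PCR with ACT1 as internal control. Mean of 3 independent assays ± SD.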

Test [15] concerns Cryptococcus neoformans. Briefly: Downregulation of CAP10 gene expression in Cryptococcus neoformans H99 at 2 ug/ml measured after 24 hrs by qRT-PCR analysis. The format is functional. The conditions noted are these: dose 2.0 µg/ml. The essentials: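 Exponential-phase C. neoformans H99 inoculated into 50 mL YPD with compound. Incubated 35 °C for 24 h, then cultures ground in liquid nitrogen for RNA isolation. Transcript levels of capsule-associated genes quantified by RT-qPCR. Three independent experiments, mean ± SD, t-test.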

Test [16] deals with Cryptococcus neoformans. Briefly: Downregulation of HDA1 mRNA expression in Cryptococcus neoformans H99 at 2 ug/ml measured after 24 hrs by qRT-PCR analysis. The format is functional. The conditions noted are these: dose 2.0 µg/ml. The essentials: as §1

≈ marks a conversion by molar mass, not a printed value. Calls of active or inactive are those of the source. The calls are words filed in the database; no cut-off is given here.

On to `O=C(CCCCCCCOc1ccc(CN2CCN(CC(O)(Cn3cncn3)c3ccc(F)cc3F)CC2)cc1)NO` (configuration not stated), for which the inhibition entry in the test with Cryptococcus neoformans [1], in the test with Cryptococcus neoformans [3], in the test on Cryptococcus neoformans [11], in the test with Candida tropicalis [14], in the test with Cryptococcus neoformans [15] and in the test with Cryptococcus neoformans [16] was “Active” throughout. Further, the MIC80 stood at 0.5 µg/mL (≈ 0.852 µM) in the test on Candida tropicalis [2]; 16 µg/mL (≈ 27.3 µM) in the test with Candida albicans [4]; 16 µg/mL (≈ 27.3 µM) in the test with Candida albicans [5]; 0.5 µg/mL (≈ 0.852 µM) in the test with Cryptococcus neoformans [7]; 1 µg/mL (≈ 1.7 µM) against Candida albicans [9]. For the same compound, the results for the Activity in the test with Candida tropicalis [6] and in the test on Cryptococcus neoformans [8] were 69.3% and 71.3%, respectively. For the same compound, the figures for the IC50 (in the test with HUVEC; in test [12]) were 5.9 µg/mL (≈ 10.1 µM) and 2380 nM, respectively. Moreover, in the test on Cryptococcus neoformans [10], the outcome was Active. Besides, in the test with Candida tropicalis [13], the inhibition at 64 µg/mL amounted to 100%.
